The nature of data set [1]: Ratio of AUC(0 to t) in Kunming mouse brain to plasma at 5 mg/kg, po measured upto 24 hrs by LC-MS/MS method. Type of data set: ADME, organism-based. As to conditions: brain and plasma. The procedure, abridged:
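Male KM mice (18−24 g) fasted 12 h before and 2 h after dosing, given 5 mg/kg orally in 5% DMSO/5% Tween 80/90% normal saline (n = 3 per time point). Aortic blood taken at 0.25–24 h and whole brain collected. Acetonitrile extraction with internal standard, then LC−MS/MS. Bioavailability calculated against the 2 mg/kg i.v. arm.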

The target in data set [2] is T1, CYP2C19 (Homo sapiens, UniProt P33261). Kind of data set: Inhibition of human liver microsome CYP2C19 at 0.10 to 50 uM preincubated with NADPH for 0.5 hrs followed by substrate addition by LC-MS/MS method relative to control. Type of data set: ADME. The conditions noted are these: liver microsomes, dose 0.1-50 µM. (Microsomes from liver hold many membrane-bound enzymes, among them those of drug oxidation.)

The target of data set [3] is CYP3A4 (Homo sapiens, UniProt P08684). Kind of data set: Ratio of IC50 for human liver microsome CYP3A4 using testosterone as substrate in absence of NADPH to IC50 for human liver microsome CYP3A4 using testosterone as substrate in presence of NADPH. As to conditions: liver microsomes, probe testosterone, read-out: Ratio IC50. Summed up: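 Human liver microsomes preincubated 0.5 h with 0.10−50 μM compound, with or without NADPH, then CYP-specific probe substrates added (CYP3A4 with midazolam 1′-hydroxylation and with testosterone 6β-hydroxylation). Metabolites quantified by LC−MS/MS; % activity remaining computed against no-compound control. IC50 fitted by Probit model; ratio = IC50(−NADPH)/IC50(+NADPH).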

A short description of data set [4]: Half life in Kunming mouse plasma at 2 mg/kg, iv measured upto 24 hrs by LC-MS/MS method. Type of data set: ADME, organism-based. Summed up:
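Male KM mice (n = 3 per time point) given 2 mg/kg i.v. in normal saline with 1% Tween 80, diluted from the oral formulation. Retro-orbital plexus blood taken at 0.083–24 h. Plasma extracted with acetonitrile plus internal standard and assayed by LC−MS/MS.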

In data set [5] the target is Cytochrome P450 2B6 (Homo sapiens, UniProt P20813). The experiment in a line: Time dependent inhibition of human liver microsome CYP2B6 preincubated for 0.5 hrs in presence of NADPH followed by substrate addition by LC-MS/MS method. Type of data set: ADME, microsomes. Summed up: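 Human liver microsomes preincubated 0.5 h with 0.10–50 μM test compound, with or without NADPH, then CYP-specific probe substrate added and incubation continued. Metabolite measured by LC-MS/MS; % activity remaining relative to no-compound control; IC50 fitted by Probit model. For CYP3A4, midazolam 1′-hydroxylation and testosterone 6β-hydroxylation were read separately.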

The nature of data set [6]: Tmax in Sprague-Dawley rat at 20 mg/kg, po measured upto 24 hrs by LC-MS/MS method. The data set is classed as ADME, organism-based. As to conditions: in vivo. The procedure, abridged:
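Male SD rats (180–220 g) dosed orally at 2, 6 and 20 mg/kg, handled like the mice: fasting, 5% DMSO/5% Tween 80/saline vehicle, acetonitrile extraction, LC-MS/MS of plasma. In a separate set at 6 mg/kg p.o., blood and brain were sampled together.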

Data set [7] in a line: AUC(0 to t) in Kunming mouse plasma at 2 mg/kg, iv measured upto 24 hrs by LC-MS/MS method. Type of data set: ADME, organism-based. More on the design: time < 24 hrs, dose 2 mg/kg, route iv. The procedure, abridged: (§1)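 KM male mice (18−24 g), fasted 12 h before and 2 h after dosing. HN37 given orally at 5 mg/kg in 5% DMSO/5% Tween 80/90% saline, or iv at 2 mg/kg after dilution in saline with 1% Tween 80; n = 3 per time point. Blood sampled 0.25–24 h (from 0.083 h after iv); whole brain taken after oral dosing. Plasma and brain extracted with acetonitrile, quantified by LC−MS/MS; AUC0−t by trapezoidal method.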

The nature of data set [8]: Volume of distribution at steady state in Kunming mouse plasma at 2 mg/kg, iv measured upto 24 hrs by LC-MS/MS method. The data set is classed as ADME, organism-based. The conditions noted are these: in vivo. Summed up:
(§2)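 Male KM mice (18–24 g), fasted 12 h before and 2 h after dosing, n = 3 per time point. Oral dose in 5% DMSO/5% Tween 80/90% saline; i.v. dose is that formulation diluted in saline with 1% Tween 80. Blood sampled 0.25–24 h after oral dosing, 0.083–24 h after i.v.; whole brain taken after oral dosing. Acetonitrile extraction with internal standard, LC-MS/MS.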

The subject of data set [9] is CHO. Kind of data set: Agonist activity at rat KCNQ3 A278T mutant expressed in CHO cells assessed as amplitude change of outward current at 0.1 uM by patch clamp method. The data set is classed as cell-based. As to conditions: filed as agonist. Summed up: (§3)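 Whole-cell patch clamp at room temperature on CHO cells (DMEM/F12, 10% FBS) transiently co-transfected with EGFP and hKCNQ1, rKCNQ2, rKCNQ3 A278T, hKCNQ4 or hKCNQ5; KCNQ2/3 at 1:1 cDNA ratio. Pipette solution 145 mM KCl, 5 mM MgATP, pH 7.3; bath 140 mM NaCl, 5 mM KCl, pH 7.4, under perfusion. V1/2 from Boltzmann fits; I/I0 is current amplitude with versus without compound; n = 4−6.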
In general terms: In patch-clamp work, channel activity is measured electrically.

Data set [10] can be described thus: Tmax in Kunming mouse plasma at 5 mg/kg, po measured upto 24 hrs by LC-MS/MS method. The data set is classed as ADME, organism-based. Summed up: as §2
A short description of data set [11]: Cmax in Kunming mouse brain at 5 mg/kg, po measured upto 24 hrs by LC-MS/MS method. Type of data set: ADME, organism-based. Also on record: dose 5 mg/kg, time < 24 hrs, route po. Summed up:
as §1

Data set [12] concerns the target CYP2C8 (Homo sapiens, UniProt P10632). Kind of data set: Ratio of IC50 for human liver microsome CYP2C8 in absence of NADPH to IC50 for human liver microsome CYP2C8 in presence of NADPH. As to conditions: liver microsomes, read-out: Ratio IC50.
Data set [13] can be described thus: Metabolic stability in dog liver microsomes assessed as half life. The data set is classed as ADME, Canis lupus familiaris, Microsome.
Data set [14] is described as follows: Ratio of drug concentration in brain to plasma of MES induced Kunming mouse model of seizure.
Data set [15] deals with Potassium voltage-gated channel subfamily KQT member 2/member 3 (Rattus norvegicus) (UniProt O88943+O88944). The experiment in a line: Agonist activity at rat KCNQ2/3 channel expressed in CHO cells assessed as amplitude change of outward current at 0.1 uM by patch clamp method. The data set is classed as cell-based. As to conditions: filed as agonist. The procedure, abridged:
as §3

The target in data set [16] is Potassium voltage-gated channel subfamily KQT member 5 (Homo sapiens) (UniProt Q9NR82). The experiment in a line: Agonist activity at human KCNQ5 channel expressed in CHO cells assessed as shift of half voltage of maximal activation at 0.1 uM by patch clamp method. The conditions noted are these: filed as agonist. Type of data set: cell-based. The procedure, abridged:
as §3

Data set [17] addresses T1, CYP2C19. Kind of data set: Ratio of IC50 for human liver microsome CYP2C19 in absence of NADPH to IC50 for human liver microsome CYP2C19 in presence of NADPH. As to conditions: liver microsomes, read-out: Ratio IC50.
Data set [18] in a line: Neurotoxicity in Kunming mouse assessed as motor impairment rate at 250 mg/kg, po after 1 hr by rotarod test. Type of data set: toxicity, organism-based. As to conditions: in vivo. The procedure, abridged:
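Male KM mice dosed intragastrically with compound freshly suspended in 0.5% CMC-Na. Rotarod performance scored 1 h after dosing as the fraction of animals showing motor impairment. Fisher's exact test versus vehicle; TD50 from nonlinear dose−response fit.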
On the technique in general: The rotarod test checks motor coordination on a turning rod.

In data set [19] the test system is Mus musculus. Kind of data set: Anticonvulsant activity in MES induced Kunming mouse model of seizure at 60 mg/kg, po. Type of data set: functional. The procedure, abridged:
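MES test in male KM mice. Compounds freshly suspended in 0.5% CMC-Na and given by gavage at 20 mL/kg; 160 V stimulus through ear clips. Protection scored as absence of hindlimb tonic extension; time course at 0.25, 0.5, 1 and 2 h, otherwise tested at 1 h. ED50 from dose−response by nonlinear regression; Fisher's exact test versus vehicle.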

pIC50: −log10 of the molar value.

The values below come from ChEMBL document CHEMBL5149984, “Discovery of HN37 as a Potent and Chemically Stable Antiepileptic Drug Candidate” (J Med Chem, 2021).

T1 sequence (P33261 whole entry): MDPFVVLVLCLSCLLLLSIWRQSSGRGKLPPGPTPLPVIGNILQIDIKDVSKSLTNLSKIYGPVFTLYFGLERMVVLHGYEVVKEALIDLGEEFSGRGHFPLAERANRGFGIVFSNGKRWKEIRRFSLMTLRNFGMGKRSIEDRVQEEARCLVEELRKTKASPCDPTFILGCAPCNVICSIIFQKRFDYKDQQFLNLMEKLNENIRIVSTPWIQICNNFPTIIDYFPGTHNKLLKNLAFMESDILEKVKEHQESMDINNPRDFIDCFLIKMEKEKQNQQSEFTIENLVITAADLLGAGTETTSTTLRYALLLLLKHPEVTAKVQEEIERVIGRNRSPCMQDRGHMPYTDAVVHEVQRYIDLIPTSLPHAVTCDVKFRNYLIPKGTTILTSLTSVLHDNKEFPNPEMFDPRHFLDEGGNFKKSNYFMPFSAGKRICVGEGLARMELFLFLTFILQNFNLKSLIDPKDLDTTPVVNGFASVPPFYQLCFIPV
Chain of CYP3A4 (P08684 whole entry): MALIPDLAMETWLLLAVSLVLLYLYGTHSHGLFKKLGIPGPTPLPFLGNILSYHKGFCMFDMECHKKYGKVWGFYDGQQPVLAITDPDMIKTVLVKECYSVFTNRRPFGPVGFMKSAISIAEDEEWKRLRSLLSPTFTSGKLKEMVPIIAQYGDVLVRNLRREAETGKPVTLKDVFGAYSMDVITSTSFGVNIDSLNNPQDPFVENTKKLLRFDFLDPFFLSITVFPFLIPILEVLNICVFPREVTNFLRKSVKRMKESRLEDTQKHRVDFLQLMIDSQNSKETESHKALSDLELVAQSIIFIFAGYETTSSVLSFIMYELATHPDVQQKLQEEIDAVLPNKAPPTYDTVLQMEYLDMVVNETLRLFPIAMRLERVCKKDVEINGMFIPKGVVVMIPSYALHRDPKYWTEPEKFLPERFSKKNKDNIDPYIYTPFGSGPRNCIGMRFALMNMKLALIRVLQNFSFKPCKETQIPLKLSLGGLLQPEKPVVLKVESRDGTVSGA
Chain of CYP2C8 (P10632 whole entry): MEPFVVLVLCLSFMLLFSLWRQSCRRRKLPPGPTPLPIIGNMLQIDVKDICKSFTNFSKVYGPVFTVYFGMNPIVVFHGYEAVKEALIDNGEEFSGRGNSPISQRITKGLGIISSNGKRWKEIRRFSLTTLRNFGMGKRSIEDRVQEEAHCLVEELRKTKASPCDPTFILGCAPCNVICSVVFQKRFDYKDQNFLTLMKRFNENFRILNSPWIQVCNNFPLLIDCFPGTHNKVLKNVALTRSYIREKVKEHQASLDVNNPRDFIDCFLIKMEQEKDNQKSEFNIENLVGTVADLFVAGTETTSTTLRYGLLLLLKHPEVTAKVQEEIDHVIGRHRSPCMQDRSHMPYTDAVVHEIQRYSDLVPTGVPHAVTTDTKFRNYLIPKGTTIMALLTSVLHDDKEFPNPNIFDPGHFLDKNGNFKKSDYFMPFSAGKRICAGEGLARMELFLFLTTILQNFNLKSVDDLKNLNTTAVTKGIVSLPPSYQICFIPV
Chain of Potassium voltage-gated channel subfamily KQT member 5 (Homo sapiens) (Q9NR82 whole entry): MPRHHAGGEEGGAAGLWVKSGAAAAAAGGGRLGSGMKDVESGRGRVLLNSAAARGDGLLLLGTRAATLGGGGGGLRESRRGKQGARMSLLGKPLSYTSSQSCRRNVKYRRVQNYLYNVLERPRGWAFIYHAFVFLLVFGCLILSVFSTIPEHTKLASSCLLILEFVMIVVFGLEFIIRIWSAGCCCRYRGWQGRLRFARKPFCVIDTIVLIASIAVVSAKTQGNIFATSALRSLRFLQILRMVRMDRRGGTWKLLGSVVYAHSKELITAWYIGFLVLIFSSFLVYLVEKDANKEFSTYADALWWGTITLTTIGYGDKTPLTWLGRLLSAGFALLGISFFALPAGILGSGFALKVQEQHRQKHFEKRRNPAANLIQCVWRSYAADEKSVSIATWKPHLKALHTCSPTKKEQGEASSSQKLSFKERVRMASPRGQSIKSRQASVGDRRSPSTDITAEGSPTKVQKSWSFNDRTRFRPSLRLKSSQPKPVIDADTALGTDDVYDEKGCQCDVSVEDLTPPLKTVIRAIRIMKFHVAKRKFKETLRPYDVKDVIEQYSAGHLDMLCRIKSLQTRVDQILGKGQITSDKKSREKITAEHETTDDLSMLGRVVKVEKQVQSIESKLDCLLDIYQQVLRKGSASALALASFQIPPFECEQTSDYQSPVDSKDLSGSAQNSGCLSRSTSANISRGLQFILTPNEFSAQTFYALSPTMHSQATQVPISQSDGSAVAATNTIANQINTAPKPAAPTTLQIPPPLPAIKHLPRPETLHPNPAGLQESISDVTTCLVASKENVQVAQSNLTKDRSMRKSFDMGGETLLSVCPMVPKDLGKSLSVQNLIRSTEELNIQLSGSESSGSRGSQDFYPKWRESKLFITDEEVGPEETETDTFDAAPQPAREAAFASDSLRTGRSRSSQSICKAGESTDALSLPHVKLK
Chain of Cytochrome P450 2B6 (P20813 whole entry): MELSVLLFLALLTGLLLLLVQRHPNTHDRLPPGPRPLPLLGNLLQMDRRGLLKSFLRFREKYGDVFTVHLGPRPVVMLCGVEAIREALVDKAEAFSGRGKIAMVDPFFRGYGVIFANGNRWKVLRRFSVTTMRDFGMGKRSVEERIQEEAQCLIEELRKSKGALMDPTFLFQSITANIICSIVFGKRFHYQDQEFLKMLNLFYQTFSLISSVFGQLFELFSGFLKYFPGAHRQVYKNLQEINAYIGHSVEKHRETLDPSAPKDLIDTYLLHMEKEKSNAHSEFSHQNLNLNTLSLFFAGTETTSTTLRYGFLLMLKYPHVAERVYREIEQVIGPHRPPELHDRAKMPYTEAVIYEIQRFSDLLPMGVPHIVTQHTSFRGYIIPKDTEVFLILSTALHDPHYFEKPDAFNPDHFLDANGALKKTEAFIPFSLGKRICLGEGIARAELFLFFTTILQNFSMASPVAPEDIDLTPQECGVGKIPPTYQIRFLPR

Broadly, the Kp is tissue or fluid exposure divided by exposure in the circulation. For orientation: inhibition means the change of the read-out against control, counted positive when it falls. A lower inhibition goes with a response near the control. The term half-life denotes how long it takes for the measured level to halve. The term pIC50 denotes the IC50 on a negative log10 scale, so that one unit is a factor of ten. The Tmax is the time at which the peak concentration occurs. A word on the AUC(0-t): it is the area under the concentration-time curve up to a stated or last time point. Low readings indicate low exposure, high ones high exposure. For orientation: Vdss means a proportionality between amount in the body and measured concentration, not a real space. The Cmax is the highest concentration seen after dosing. For the compound `C#CCN(Cc1ccc(F)cc1)c1cc(C)c(NC(=O)OC)c(C)c1`, the Kp at 24 h in [1] was 2.23. In data set [2], the inhibition at 0.5 h, up to 50 µM is < 25%. Also, the IC50 shift is < 1.5 in data set [3], > 1.5 in [12] and < 1.5 in data set [17]. In addition, the half-life is 48 min in [4] and 35.5 min in data set [13]. The pIC50 in data set [5] is 5.24. For the same compound, the Tmax in [6] stood at 3.67 h; in data set [10] it was 15 min. The same compound returned an AUC(0-t) at 24 h in data set [7] of 531 ng·h/mL. This compound yielded a Vdss in data set [8] of 2.89 L/kg. Further, the Activity in data set [9] was 2.1; in data set [15], 2.77; in data set [16] it was -9.03 mV. Also, the Cmax in data set [11] came out at 263 ng/mL. Further, in data set [14], the partition ratio (Kp) came to 1.4.
Consider `CCOC(=O)Nc1ccc(NCc2ccc(F)cc2)cc1N` [EZOGABINE], for which the Activity in data set [18] and in [19] was 62.5% throughout.
